Converted amounts (≈) assume the structure as drawn.
What was measured:
Format in all cases: functional
[1] = tested on: Streptococcus pneumoniae; assay: Antibacterial activity against Erythromycin-susceptible Streptococcus pneumoniae ATCC 49619 assessed as reduction in microbial growth
[2] = tested on: Streptococcus pneumoniae; assay: Bactericidal activity against Erythromycin-susceptible Streptococcus pneumoniae ATCC 49619
Summary of the method: (§1)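 Bacteria were exposed to 1- to 8-fold MIC of the sample, then transferred to fresh medium without antibacterial. After further incubation, colonies were counted. MBC was taken as the lowest concentration giving a >3 log10 reduction in colony number.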

[3] = tested on: Streptococcus pneumoniae; assay: Ratio of MBC to MIC against Erythromycin-susceptible Streptococcus pneumoniae ATCC 49619
[4] = tested on: Streptococcus pneumoniae; assay: Antibacterial activity against penicillin-susceptible Streptococcus pneumoniae PU09 harboring mef gene assessed as reduction in microbial growth
[5] = tested on: Streptococcus pneumoniae; assay: Bactericidal activity against penicillin-susceptible Streptococcus pneumoniae PU09 harboring mef gene
Summary of the method: (§2)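 Bacteria were exposed to 1- to 8-fold their MIC of test sample, then transferred to fresh culture medium without antibacterial compound and incubated for the required time. Colonies were then counted. MBC is the lowest concentration giving a reduction in colony number of >3 Log₁₀.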

[6] = tested on: Streptococcus pneumoniae; assay: Ratio of MBC to MIC against penicillin-susceptible Streptococcus pneumoniae PU09
[7] = tested on: Streptococcus pneumoniae; assay: Antibacterial activity against MLSB-resistant Streptococcus pneumoniae 07P390 harboring ermB gene assessed as reduction in microbial growth
[8] = tested on: Streptococcus pneumoniae; assay: Bactericidal activity against MLSB-resistant Streptococcus pneumoniae 07P390 harboring ermB gene assessed as reduction in microbial growth; summary of the method: as §2
[9] = tested on: Streptococcus pneumoniae; assay: Ratio of MBC to MIC against MLSB-resistant Streptococcus pneumoniae 07P390 harboring ermB
[10] = tested on: Staphylococcus aureus; assay: Antibacterial activity against MLSB/methicillin/ciprofloxacin-resistant Staphylococcus aureus PU32 harboring ermA gene assessed as reduction in microbial growth
[11] = tested on: Staphylococcus aureus; assay: Bactericidal activity against MLSB/methicillin/ciprofloxacin-resistant Staphylococcus aureus PU32 harboring ermA gene; summary of the method: as §2
[12] = tested on: Staphylococcus aureus; assay: Ratio of MBC to MIC against MLSB/methicillin/ciprofloxacin-resistant Staphylococcus aureus PU32 harboring ermA gene
[13] = tested on: Staphylococcus aureus; assay: Antibacterial activity against MLSB/methicillin-resistant Staphylococcus aureus 15B196 assessed as reduction in microbial growth
[14] = tested on: Staphylococcus aureus; assay: Bactericidal activity against MLSB/methicillin-resistant Staphylococcus aureus 15B196; summary of the method: as §2
[15] = tested on: Staphylococcus aureus; assay: Ratio of MBC to MIC against MLSB/methicillin-resistant Staphylococcus aureus 15B196
[16] = tested on: Haemophilus influenzae; assay: Antibacterial activity against azithromycin-susceptible Haemophilus influenzae ATCC 49247 assessed as reduction in microbial growth
[17] = tested on: Haemophilus influenzae; assay: Bactericidal activity against azithromycin-susceptible Haemophilus influenzae ATCC 49247; summary of the method: as §1
[18] = tested on: Streptococcus pyogenes; assay: Antibacterial activity against MLSB-resistant Streptococcus pyogenes 12-206 harboring ermA gene assessed as reduction in microbial growth
[19] = tested on: Streptococcus pyogenes; assay: Bactericidal activity against MLSB-resistant Streptococcus pyogenes 12-206 harboring ermA gene; summary of the method: as §2
[20] = tested on: Streptococcus pyogenes; assay: Ratio of MBC to MIC against MLSB-resistant Streptococcus pyogenes 12-206 harboring ermA gene
[21] = tested on: Haemophilus influenzae; assay: Ratio of MBC to MIC against azithromycin-susceptible Haemophilus influenzae ATCC 49247
[22] = tested on: Escherichia coli; assay: Antibacterial activity against Escherichia coli JW5503-1 depletion of toIC efflux gene assessed as reduction in microbial growth
[23] = tested on: Escherichia coli; assay: Antibacterial activity against Escherichia coli JW5503-KanS depletion of toIC efflux gene assessed as reduction in microbial growth
[24] = tested on: Staphylococcus aureus; assay: Antibacterial activity against MLSB/methicillin/ciprofloxacin-resistant Staphylococcus aureus PU32 harboring ermA gene assessed as reduction in microbial growth relative to ciprofloxacin
[25] = tested on: Staphylococcus aureus; assay: Antibacterial activity against MLSB/methicillin-resistant Staphylococcus aureus 15B196 assessed as reduction in microbial growth relative to ciprofloxacin
[26] = tested on: Haemophilus influenzae; assay: Antibacterial activity against azithromycin-susceptible Haemophilus influenzae ATCC 49247 assessed as reduction in microbial growth relative to ciprofloxacin

Compound	MIC [1]	MBC [2]	Ratio [3]	MIC [4]	MBC [5]	Ratio [6]	MIC [7]	MBC [8]	Ratio [9]	MIC [10]	MBC [11]	Ratio [12]	MIC [13]	MBC [14]	MIC [16]	MBC [17]	MIC [18]	MBC [19]	Ratio [20]	Ratio [21]	other results
CC[C@H]1OC(=O)[C@H](C)[C@@H](OC(=O)Cc2ccccn2)[C@H](C)[C@@H](O[C@@H]2O[C@H](C)C[C@H](N(C)C)[C@H]2O)[C@](C)(OC(=O)CCN2CCN(c3cc4c(cc3F)c(=O)c(C(N)=O)cn4C3CC3)CC2)C[C@@H](C)CN(C)[C@H](C)[C@H]2OC(=O)O[C@@]21C	4 µg/mL	8 µg/mL (≈ 7.14 µM)	2	8 µg/mL	16 µg/mL (≈ 14.3 µM)	2	32 µg/mL	32 µg/mL	1	32 µg/mL	> 256 µg/mL	>8	32 µg/mL	> 256 µg/mL	256 µg/mL	> 256 µg/mL	16 µg/mL	16 µg/mL (≈ 14.3 µM)	1	–	Ratio [15]: >8
CC[C@H]1OC(=O)[C@H](C)[C@@H](OC(=O)Cc2cccnc2)[C@H](C)[C@@H](O[C@@H]2O[C@H](C)C[C@H](N(C)C)[C@H]2O)[C@](C)(OC(=O)CCNCCC#Cc2ccc3c(c2)c(=O)c(C(=O)O)cn3C2CC2)C[C@@H](C)CN(C)[C@H](C)[C@H]2OC(=O)O[C@@]21C	2 µg/mL	8 µg/mL (≈ 7.36 µM)	4	4 µg/mL	16 µg/mL (≈ 14.7 µM)	4	64 µg/mL	128 µg/mL	2	128 µg/mL	> 256 µg/mL	–	256 µg/mL	> 256 µg/mL	32 µg/mL	64 µg/mL (≈ 58.9 µM)	64 µg/mL	64 µg/mL (≈ 58.9 µM)	1	2	–
CC[C@H]1OC(=O)[C@H](C)[C@@H](OC(=O)Cc2ccccn2)[C@H](C)[C@@H](O[C@@H]2O[C@H](C)C[C@H](N(C)C)[C@H]2O)[C@](C)(OC(=O)CCNCCC#Cc2ccc3c(c2)c(=O)c(C(=O)O)cn3C2CC2)C[C@@H](C)CN(C)[C@H](C)[C@@H](O)[C@]1(C)O	0.25 µg/mL	0.5 µg/mL (≈ 0.472 µM)	2	2 µg/mL	4 µg/mL (≈ 3.77 µM)	2	64 µg/mL	256 µg/mL	4	128 µg/mL	> 256 µg/mL	–	> 256 µg/mL	> 256 µg/mL	32 µg/mL	64 µg/mL (≈ 60.4 µM)	16 µg/mL	128 µg/mL (≈ 121 µM)	8	2	–
O=C(O)c1cn(C2CC2)c2cc(N3CCNCC3)c(F)cc2c1=O [CIPROFLOXACIN]	2 µg/mL	–	–	2 µg/mL	–	–	2 µg/mL	–	–	256 µg/mL	> 256 µg/mL	–	0.5 µg/mL	0.5 µg/mL (≈ 1.51 µM)	–	0.008 µg/mL (≈ 0.0241 µM)	0.5 µg/mL	–	–	–	MIC [22]: ≤ 0.064 µg/mL; MIC [23]: ≤ 0.064 µg/mL
CC[C@H]1OC(=O)[C@H](C)[C@@H](OC(=O)Cc2ccccn2)[C@H](C)[C@@H](O[C@@H]2O[C@H](C)C[C@H](N(C)C)[C@H]2O)[C@](C)(OC(=O)CCNCCCCc2cnc3ccccc3c2)C[C@@H](C)CN(C)[C@H](C)[C@@H](O)[C@]1(C)O	0.25 µg/mL	0.5 µg/mL (≈ 0.519 µM)	2	4 µg/mL	4 µg/mL (≈ 4.15 µM)	1	8 µg/mL	32 µg/mL	4	4 µg/mL	16 µg/mL (≈ 16.6 µM)	4	256 µg/mL	> 256 µg/mL	16 µg/mL	32 µg/mL (≈ 33.2 µM)	–	–	–	2	–
CC[C@H]1OC(=O)[C@H](C)C(=O)[C@H](C)[C@@H](O[C@@H]2O[C@H](C)C[C@H](N(C)C)[C@H]2O)[C@](C)(OC)C[C@@H](C)C(=O)[C@H](C)[C@H]2N(CCCCn3cnc(-c4cccnc4)c3)C(=O)O[C@]12C [TELITHROMYCIN]	≤ 0.008 µg/mL	≤ 0.008 µg/mL	–	0.25 µg/mL	0.5 µg/mL (≈ 0.616 µM)	2	0.016 µg/mL	> 0.125 µg/mL	>8	2 µg/mL	–	–	4 µg/mL	–	4 µg/mL	–	0.25 µg/mL	–	–	–	fold change (FC) [24]: 0.0032; fold change (FC) [25]: >52; fold change (FC) [26]: 407
CC[C@H]1OC(=O)[C@H](C)[C@@H](OC(=O)Cc2ccccn2)[C@H](C)[C@@H](O[C@@H]2O[C@H](C)C[C@H](N(C)C)[C@H]2O)[C@](C)(OC(=O)CCNCC/C=C/c2cnc3ccccc3c2)C[C@@H](C)CN(C)[C@H](C)[C@@H](O)[C@]1(C)O	0.125 µg/mL	0.125 µg/mL (≈ 0.13 µM)	1	1 µg/mL	1 µg/mL (≈ 1.04 µM)	1	4 µg/mL	> 32 µg/mL	>8	2 µg/mL	8 µg/mL (≈ 8.31 µM)	4	64 µg/mL	> 256 µg/mL	8 µg/mL	16 µg/mL (≈ 16.6 µM)	–	–	–	2	Ratio [15]: >4
CC[C@H]1OC(=O)[C@H](C)[C@@H](OC(=O)Cc2ccccn2)[C@H](C)[C@@H](O[C@@H]2O[C@H](C)C[C@H](N(C)C)[C@H]2O)[C@](C)(OC(=O)CCNCCC#Cc2ccc3ncccc3c2)C[C@@H](C)CN(C)[C@H](C)[C@@H](O)[C@]1(C)O	0.03 µg/mL	0.03 µg/mL (≈ 0.0312 µM)	1	0.5 µg/mL	1 µg/mL (≈ 1.04 µM)	2	32 µg/mL	64 µg/mL	–	4 µg/mL	> 32 µg/mL	>8	> 256 µg/mL	> 256 µg/mL	4 µg/mL	8 µg/mL (≈ 8.33 µM)	2 µg/mL	> 16 µg/mL	>8	2	fold change (FC) [24]: 0.0054; fold change (FC) [25]: >44; fold change (FC) [26]: 344
CC[C@H]1OC(=O)[C@H](C)[C@@H](O[C@H]2C[C@@](C)(OC)[C@@H](O)[C@H](C)O2)[C@H](C)[C@@H](O[C@@H]2O[C@H](C)C[C@H](N(C)C)[C@H]2O)[C@](C)(OC)C[C@@H](C)C(=O)[C@H](C)[C@@H](O)[C@]1(C)O [CLARITHROMYCIN]	–	–	–	8 µg/mL	–	–	> 256 µg/mL	–	–	64 µg/mL	–	–	≥ 16 µg/mL	–	16 µg/mL	–	> 256 µg/mL	–	–	–	fold change (FC) [24]: 0.11; fold change (FC) [25]: >57; fold change (FC) [26]: 1768

Source: ChEMBL document CHEMBL4680236, “Design, synthesis and structure-activity relationships of novel 15-membered macrolides: Quinolone/quinoline-containing sidechains tethered to the C-6 position of azithromycin acylides” (Eur J Med Chem, 2020)
